Where only a bound is given, the exact number is not on record here.

The nature of data set [1]: Half-life (hydrolysis) in human blood. In kind it is ADME.
Data set [2] addresses T1, Angiotensin-converting enzyme (Oryctolagus cuniculus) (UniProt P12822).
T1 sequence (whole entry): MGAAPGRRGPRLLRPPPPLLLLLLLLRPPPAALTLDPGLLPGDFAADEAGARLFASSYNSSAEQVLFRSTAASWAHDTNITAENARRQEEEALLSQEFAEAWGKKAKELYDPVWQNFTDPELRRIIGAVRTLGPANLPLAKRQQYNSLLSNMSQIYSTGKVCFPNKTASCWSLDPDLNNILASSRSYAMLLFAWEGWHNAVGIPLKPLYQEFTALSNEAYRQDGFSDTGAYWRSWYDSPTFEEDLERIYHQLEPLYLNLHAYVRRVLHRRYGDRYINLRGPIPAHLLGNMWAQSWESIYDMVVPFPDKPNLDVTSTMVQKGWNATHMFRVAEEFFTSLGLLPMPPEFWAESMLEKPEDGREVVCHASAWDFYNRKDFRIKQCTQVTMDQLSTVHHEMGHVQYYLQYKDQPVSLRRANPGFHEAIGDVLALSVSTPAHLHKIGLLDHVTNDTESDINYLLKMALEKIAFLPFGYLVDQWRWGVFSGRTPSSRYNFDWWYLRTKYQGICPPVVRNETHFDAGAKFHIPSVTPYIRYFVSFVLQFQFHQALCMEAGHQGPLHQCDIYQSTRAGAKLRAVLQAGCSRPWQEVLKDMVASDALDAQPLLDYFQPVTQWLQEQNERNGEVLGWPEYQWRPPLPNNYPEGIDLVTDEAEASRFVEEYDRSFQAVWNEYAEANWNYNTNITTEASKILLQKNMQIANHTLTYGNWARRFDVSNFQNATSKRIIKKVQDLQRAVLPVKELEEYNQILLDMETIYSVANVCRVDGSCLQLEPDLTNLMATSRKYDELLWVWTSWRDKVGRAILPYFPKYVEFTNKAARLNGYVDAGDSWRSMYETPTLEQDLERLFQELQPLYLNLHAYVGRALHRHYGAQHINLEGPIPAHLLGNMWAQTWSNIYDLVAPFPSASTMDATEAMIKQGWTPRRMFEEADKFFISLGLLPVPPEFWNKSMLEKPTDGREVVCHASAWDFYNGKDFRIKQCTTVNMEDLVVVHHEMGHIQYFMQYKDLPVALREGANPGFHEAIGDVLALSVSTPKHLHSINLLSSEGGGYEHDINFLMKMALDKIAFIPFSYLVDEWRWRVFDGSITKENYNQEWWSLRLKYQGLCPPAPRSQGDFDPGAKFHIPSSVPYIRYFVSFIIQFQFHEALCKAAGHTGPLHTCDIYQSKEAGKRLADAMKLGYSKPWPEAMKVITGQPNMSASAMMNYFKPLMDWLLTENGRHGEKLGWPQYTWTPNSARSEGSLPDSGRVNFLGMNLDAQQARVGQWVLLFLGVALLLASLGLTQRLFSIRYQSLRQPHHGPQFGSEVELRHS
The experiment in a line: Inhibitory activity towards purified rabbit lung Angiotensin I converting enzyme. The method, boiled down:
(§1)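 Purified rabbit lung ACE was used, following a published method with two changes: Zn2+ (20 μM) was added to the purified enzyme, and the substrate was radiolabeled. The read-out was inhibition of enzyme activity.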

For data set [3], the target named is T1, Angiotensin-converting enzyme (Oryctolagus cuniculus). The data set is described as follows: Inhibitory activity towards purified rabbit lung angiotensin I converting enzyme at 10 e-4 M.
The target is the same in data set [4]. The experiment in a line: Inhibitory activity towards purified rabbit lung angiotensin I converting enzyme. The method, boiled down:
as §1

The target is the same in data set [5]. The data set is described as follows: Inhibitory activity towards purified rabbit lung angiotensin I converting enzyme; no inhibition at 10 e-5 M.

Usually half-life stands for how long it takes for the measured level to halve. What is called IC50 is the concentration needed to halve the response being measured. A high value points to a need for much substance. Turning to `C[C@H](CS)C(=O)O[C@@H](Cc1ccccc1)C(=O)O`, the half-life in data set [1] worked out at 23 min. Besides, the IC50 in data set [2] is 10.6 nM.

One may read the inhibition as the drop in the measured response relative to a control, in per cent. Take `C[C@H](CS)C(=O)O`: the inhibition in data set [3] stood at 30%.

For `C[C@H](CS)C(=O)O[C@@H](CSCc1ccccc1)C(=O)O`, the half-life in data set [1] is greater than 60 min. The same compound returned an IC50 in data set [2] of 3.2 nM.

For `CSC[C@H](OC(=O)[C@H](C)CS)C(=O)O`, in data set [1], the half-life is 14 min. In addition, the IC50 in data set [4] was found to be 5.7 nM.

In data set [1], `C[C@H](CS)C(=O)O[C@@H](CSC1CCCC1)C(=O)O` yielded a half-life of 27 min. In data set [2], this compound registered an IC50 of 1.8 nM.

Take `C[C@H](CS)C(=O)OCC(=O)O`: in data set [1], the half-life turned out to be 53 min. Further, in data set [4], it took 123 nM to reach half-maximal inhibition (IC50).

For the compound `CSC[C@H](O)C(=O)O`, the inhibition entry in data set [5] is “no inhibition at 10 e-5 M”.

As to `CCC(CC)SC[C@H](OC(=O)[C@H](C)CS)C(=O)O`, the half-life in data set [1] was 37 min. Besides, the half-maximal inhibitory concentration (IC50) in data set [4] amounted to 2 nM.

For `C[C@H](CS)C(=O)N[C@@H](Cc1ccccc1)C(=O)O`, in data set [1], the half-life was greater than 60 min. This compound displayed an IC50 in data set [2] of 84.7 nM.

For the compound `C[C@H](CS)C(=O)N1CCC[C@H]1C(=O)O`, the IC50 in data set [2] is 2.7 nM.

In data set [1], `CC(C)SC[C@H](OC(=O)[C@H](C)CS)C(=O)O` gave a half-life of 20 min. In data set [4], this compound displayed an IC50 of 2.8 nM.

The record behind these values is ChEMBL document CHEMBL1125310, “(R)-2-(3-mercapto-2(S)-methyl-1-oxo-propoxy)-3-(methylthio)propanoic acid, the first ultra-short-acting angiotensin converting enzyme inhibitor” (J Med Chem, 1992).
